Measured values pooled from the literature.
Each line is one published result; the experiments were not run side by side.
PIK3CA E542K: Phosphatidylinositol 4,5-bisphosphate 3-kinase catalytic subunit alpha isoform (PIK3CA, Homo sapiens, UniProt P42336, E542K)
PIK3CA H1047Y: Phosphatidylinositol 4,5-bisphosphate 3-kinase catalytic subunit alpha isoform (PIK3CA, Homo sapiens, UniProt P42336, H1047Y)
PIK3CA Q546K: Phosphatidylinositol 4,5-bisphosphate 3-kinase catalytic subunit alpha isoform (PIK3CA, Homo sapiens, UniProt P42336, Q546K)
PIK3CA C420R: Phosphatidylinositol 4,5-bisphosphate 3-kinase catalytic subunit alpha isoform (PIK3CA, Homo sapiens, UniProt P42336, C420R)
PIK3CA M1043I: Phosphatidylinositol 4,5-bisphosphate 3-kinase catalytic subunit alpha isoform (PIK3CA, Homo sapiens, UniProt P42336, M1043I)
PIK3CA E545A: Phosphatidylinositol 4,5-bisphosphate 3-kinase catalytic subunit alpha isoform (PIK3CA, Homo sapiens, UniProt P42336, E545A)
PIK3CA I800L: Phosphatidylinositol 4,5-bisphosphate 3-kinase catalytic subunit alpha isoform (PIK3CA, Homo sapiens, UniProt P42336, I800L)

SMILES	target	observed	method	tested at	remaining binding [%]
CCC(=N\O)/C(C)=C/c1ccc(F)cc1	PIK3CA E542K	cell-free assay	competition with immobilised ligand	1 µM	100
O=C(c1ccc(Nc2nccc(-c3cc4ccccc4s3)n2)cc1)N1CCC(N2CCCC2)CC1	PIK3CA H1047Y	binding	competition with immobilised ligand	1 µM	61
C[C@H]1CCN(c2nccc(-c3cnn4ncccc34)n2)C1	PIK3CA Q546K	binding	–	1 µM	85
FC(F)(F)c1ccc2c(c1)nc(-c1cccnc1)n2C1CC1	PIK3CA C420R	cell-free assay	competition with immobilised ligand	1 µM	92
Cc1cnc(Nc2ccc(C(=O)N3CCC(N4CCCC4)CC3)cc2)nc1-c1cc2ccccc2s1	PIK3CA Q546K	binding	competition with immobilised ligand	1 µM	97
COc1ncc2cc3ccccc3nc2c1C#N	Phosphatidylinositol 4,5-bisphosphate 3-kinase catalytic subunit alpha isoform (PIK3CA, Homo sapiens, UniProt P42336, H1047L)	cell-free assay	competition with immobilised ligand	5 µM	98
O=C(NCCCN1CCOCC1)c1ccc(Nc2nccc(-c3cc4ccccc4s3)n2)cc1	PIK3CA M1043I	binding	competition with immobilised ligand	1 µM	80
c1ccc(N2CCN(Cc3nc4ccccc4[nH]3)CC2)nc1	PIK3CA Q546K	cell-free assay	competition with immobilised ligand	1 µM	100
O=C(Nc1c[nH]nc1C(=O)NC1CCNCC1)c1cc(F)cc(F)c1	PIK3CA E542K	binding	competition with immobilised ligand	1 µM	88
CC1=C(C#N)[C@@H](c2ccc3[nH]nc(C)c3c2)C(C#N)=C(c2ccc(Cl)cc2)N1	PIK3CA E545A	cell-free assay	competition with immobilised ligand	1 µM	75.4
CN(C)c1nccc(-c2cnn3ncccc23)n1	PIK3CA C420R	binding	–	1 µM	100
CN1CCN(c2ccc(Nc3nccc(-c4ccccc4)n3)cc2C(F)(F)F)CC1	PIK3CA H1047Y	binding	–	10 µM	90
CN(C)c1nccc(-c2cnc3ncccn23)n1	Phosphatidylinositol 4,5-bisphosphate 3-kinase catalytic subunit alpha isoform (PIK3CA, Homo sapiens, UniProt P42336)	binding	–	1 µM	71
COCCOc1nc(-c2ccc(Cl)nc2)nc2c1CN(C(=O)c1ncn3ccccc13)CC2	PIK3CA H1047Y	cell-free assay	competition with immobilised ligand	0.1 µM	79
N[C@H]1CCN(c2nccc(-c3cnn4ncccc34)n2)C1	PIK3CA I800L	binding	–	1 µM	100
C=CC(=O)N1CCC(C(=O)NCC(=O)N2CCN(c3nc(-c4cnc(N)nc4C(F)F)nc(N4CCOCC4)n3)CC2)CC1	PIK3CA M1043I	binding	competition with immobilised ligand	1 µM	0
F[C@@H]1CCN(c2nccc(-c3cnn4ncccc34)n2)C1	Phosphatidylinositol 4,5-bisphosphate 3-kinase catalytic subunit alpha isoform (PIK3CA, Homo sapiens, UniProt P42336, E545K)	binding	–	1 µM	100
COc1cnc(Nc2cccc(S(N)(=O)=O)c2)nc1N1CCN(c2ccccc2)CC1	PIK3CA E545A	binding	competition with immobilised ligand	1 µM	100
CC(=O)N1CCC(c2ccc(C(=O)NC3=NCCN3)cc2C(F)(F)F)CC1	PIK3CA M1043I	cell-free assay	competition with immobilised ligand	1 µM	100
CN(C)c1ncc(F)c(-c2cnn3ncccc23)n1	PIK3CA Q546K	binding	–	1 µM	86
CCN1CCN(Cc2ccc(C(=O)Nc3ccc(C)c(Oc4ccc5c(c4)CC(=O)N5)c3)cc2C(F)(F)F)CC1	PIK3CA M1043I	binding	competition with immobilised ligand	1 µM	100
CNC(=O)[C@@H]1CC[C@@H](n2c(-c3ccc4cnccc4c3)nc3ccc(C(=O)NCc4cccc(C(N)=O)c4)cc32)C1	PIK3CA Q546K	binding	competition with immobilised ligand	1 µM	100
c1cnn2ncc(-c3ccnc(N4CCC45COC5)n3)c2c1	PIK3CA I800L	binding	–	1 µM	68
Cc1c(C(=O)O)cc(-c2ccc(C3CCNCC3)cc2)c2ccc(-c3ccc(C(F)(F)F)cc3)cc12	PIK3CA M1043I	cell-free assay	competition with immobilised ligand	1 µM	100
